Active and inactive are the calls of the source.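 The calls were made as follows: active = current rise at least 3 SD above the untreated control mean in each of two repeat wells; inactive = the rest.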
Target: Potassium voltage-gated channel subfamily KQT member 1 (Homo sapiens) (UniProt P51787)
Assay: KCNQ1 channel current potentiators, confirmation, orthogonal assay for KCNQ1 potentiator project, IonWorks patch clamp, KCNQ1-CHO cells (AID 493184);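 as to current potentiation: percent change of the same well's current before compound addition so 0% = no change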
Details: automated patch clamp current, at 10 µM; active compounds read high
How it was run: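 Probe or stimulus: depolarizing pulse to +40 mV from -90 mV; Material: CHO cells carrying KCNQ1; Compound: one dose, 10 µM final; Signal: automated voltage clamp, amphotericin B perforated patch; Read-out basis: percent current increase versus pre-compound level; Buffer or medium: pH 7.4 external bath; Replication: duplicates.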

Sequence of Potassium voltage-gated channel subfamily KQT member 1 (Homo sapiens) (P51787 whole entry, looked up): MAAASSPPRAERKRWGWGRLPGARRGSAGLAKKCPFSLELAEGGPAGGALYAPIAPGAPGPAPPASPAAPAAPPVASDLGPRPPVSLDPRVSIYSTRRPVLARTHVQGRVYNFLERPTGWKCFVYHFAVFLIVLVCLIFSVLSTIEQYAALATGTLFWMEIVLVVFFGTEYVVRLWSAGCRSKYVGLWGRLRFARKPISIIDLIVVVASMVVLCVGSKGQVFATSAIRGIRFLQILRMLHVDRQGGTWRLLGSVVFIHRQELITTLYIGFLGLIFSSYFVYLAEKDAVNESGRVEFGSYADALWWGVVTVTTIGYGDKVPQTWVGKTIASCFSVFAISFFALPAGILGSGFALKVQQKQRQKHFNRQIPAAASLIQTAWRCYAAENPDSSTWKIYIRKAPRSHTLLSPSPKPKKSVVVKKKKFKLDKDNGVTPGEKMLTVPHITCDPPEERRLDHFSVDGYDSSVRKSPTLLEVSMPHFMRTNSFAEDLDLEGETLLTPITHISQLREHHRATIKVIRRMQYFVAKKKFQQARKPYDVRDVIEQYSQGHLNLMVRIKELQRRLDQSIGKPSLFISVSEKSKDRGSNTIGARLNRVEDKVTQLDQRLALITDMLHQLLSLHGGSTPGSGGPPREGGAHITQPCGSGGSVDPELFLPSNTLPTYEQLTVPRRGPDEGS

Row | Structure (SMILES) | outcome | current potentiation
1 | CCCCCCCN1N=C(C)C(C(=O)c2ccccc2)C1=O (stereo not given) | inactive | –
2 | O=C(Cc1cccs1)N=Nc1c(O)[nH]c2ccc(Br)cc12 | inactive | –
3 | CSc1ccc(/C=N/NC(=O)c2cccs2)cc1 | inactive | –
4 | COC(=O)C1=NN(C(=O)c2ccc(Cl)cc2)C(O)(c2ccccc2)C1 (stereo not given) | inactive | –
5 | CCc1cc2c(=O)n(CCC(C)C)c(=S)[nH]c2s1 | inactive | –
6 | Oc1c(Br)cc(Br)cc1/C=N/c1nc2c(s1)CCCC2 | inactive | –
7 | CC(C)c1ccc(NC(=O)C2CC(=O)N=C(N)S2)cc1 (stereo not given) | inactive | –
8 | CCc1ccc(/C=C/C(=O)c2cc(Br)ccc(=O)c2O)cc1 | inactive | –
9 | O=C(CCC1CCN(C(=O)c2cncs2)CC1)Nc1ccccc1 | inactive | –
10 | Cc1ccc2nc(NC(=S)NC(=O)c3cccs3)sc2c1 | inactive | –
11 | COc1cc(CNCc2ccccn2)ccc1OCc1c(Cl)cccc1Cl | inactive | –
12 | COc1cc(C2NC(=O)NC(O)(C(F)(F)F)C2C(C)=O)cc(OC)c1OC (stereo not given) | inactive | –
13 | Cc1ccc(C(C#N)c2ccc3c(C(F)(F)F)cc(C(F)(F)F)nc3n2)cc1 (stereo not given) | inactive | –
14 | CN=C1c2cc3cc(OC)ccc3n2CCN1Cc1ccccc1 | inactive | –
15 | Cc1ccccc1NC(=S)NC(=O)c1cc(-c2ccccc2)nc2ccccc12 | inactive | –
16 | CCOc1ncccc1C(=O)OCc1ccc(C#N)cc1 | inactive | –
17 | S=c1nc(C2CCCCC2)n(-c2ccccc2)[nH]1 | inactive | –
18 | O=C(CN1C(=O)COc2ccccc21)N(Cc1cccnc1)Cc1cccc(F)c1 | inactive | –
19 | O=C(NC(=S)N1CCN(c2ccccc2)CC1)c1c(F)cccc1F | inactive | –
20 | O=c1c(O)c(-c2ccc3c(c2)OCO3)oc2ccccc12 | inactive | –

Row | Structure (SMILES) | outcome | current potentiation
21 | COc1ccc2c(c1)cc(C)c1nnc(SCC(=O)N3CCN(C(=O)c4ccco4)CC3)n12 | inactive | –
22 | Cc1ccc(-c2csc3nc[nH]c(=S)c23)cc1 | inactive | –
23 | O=C(NC(=S)N1CCN(Cc2ccc3c(c2)OCO3)CC1)c1ccc(Cl)cc1 | inactive | –
24 | CCOC(=O)c1sc(NC(=O)c2ccncc2)nc1C | inactive | –
25 | CC(C)n1cc(NC(=O)c2cc(-c3ccccc3)on2)cn1 | inactive | –
26 | NC(=S)n1[nH]c(-c2ccc([N+](=O)[O-])cc2)c(N=Nc2cccc(Cl)c2)c1=O | inactive | –
27 | Cc1ccc(OCC(=O)NNC(=O)C(=O)NC(C)(C)C)cc1 | inactive | –
28 | CCCCN(CCCC)c1ccc(C(=O)c2ccccc2C(=O)O)c(O)c1 | – | 15.1% (active)
29 | O=C(Nc1nnc(-c2ccc(Cl)cc2)o1)c1ccccc1Br | inactive | –
30 | O=C(CNC(=O)c1sc2ccccc2c1Cl)OCc1ccccc1 | inactive | –
31 | CCc1nnc(NC(=O)CCC(=O)N2CCN(C3CCCCC3)CC2)s1 | inactive | –
32 | CC1CCc2c(sc3[nH]c(=S)n(C)c(=O)c23)C1 (stereo not given) | inactive | –
33 | CCC1=NN(C(=O)c2ccc(Br)cc2)C(O)(c2ccccc2)C1 (stereo not given) | inactive | –
34 | CCCCC(Nc1ncnc2ccccc12)C(=O)O (stereo not given) | inactive | –
35 | CCn1c(O)c(N=NC2=NC(=O)CS2)c2ccccc21 | inactive | –
36 | CCC1(c2ccccc2)NC(=O)N(CC(=O)Nc2ccccc2C(=O)N2CCCCC2)C1=O (stereo not given) | inactive | –
37 | Cc1ccc(NC2=C(NC(=O)c3ccccc3)C(=O)c3ccccc3C2=O)cc1Cl | inactive | –
38 | Cc1c(CCC(=O)N2CCC[C@H]2C(=O)O)c(=O)oc2c(C)c3oc4c(c3cc12)CCCC4 | inactive | –
39 | O=C(CCN1CCCCCC1)Nc1ccc(F)cc1 | inactive | –
40 | COc1ccc(-n2cc(CNC3CCN(C)CC3)c(-c3cccc(F)c3)n2)cc1 | inactive | –
